Consider 13 compounds from ChEMBL document CHEMBL4627272, “Design, synthesis, and biological activity evaluation of a series of pleuromutilin derivatives with novel C14 side chains” (2020).

In general, MIC refers to the lowest concentration that inhibits growth of the organism.

What all share (type): functional
Experiment [1] concerns Staphylococcus aureus. The experiment in a line: Antibacterial activity against methicillin-sensitive Staphylococcus aureus ATCC 29213 assessed as reduction in bacterial growth incubated for 18 hrs by agar dilution method. The note with it: ATCC 29213, 18 h. The essentials: (§1)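 CLSI agar dilution MIC. Stocks at 1920 μg/ml in 0.2% DMSO, twofold diluted and mixed into agar plates to final 0.03–128 µg/mL. Inoculum set to 0.5 turbidity, diluted 10-fold and applied by multipoint inoculator within 30 min, about 10^4 CFU per spot. Plates incubated 35 ± 2°C for 18 h. MIC is the lowest concentration with no visible growth.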
In general terms: In agar dilution the substance is mixed into plates at graded concentrations.

In experiment [2] the test system is Staphylococcus epidermidis. Kind of experiment: Antibacterial activity against methicillin-sensitive Staphylococcus epidermidis ATCC 12228 assessed as reduction in bacterial growth incubated for 18 hrs by agar dilution method. The following applies: ATCC 12228, 18 h. The essentials:
as §1

Experiment [3] deals with Staphylococcus aureus. The experiment in a line: Antibacterial activity against methicillin-resistant Staphylococcus aureus ATCC 33591 assessed as reduction in bacterial growth incubated for 18 hrs by agar dilution method. The following applies: ATCC 33591, 18 h. The method, boiled down:
as §1

Experiment [4] concerns Staphylococcus epidermidis. Kind of experiment: Antibacterial activity against methicillin-resistant Staphylococcus epidermidis 16-5 assessed as reduction in bacterial growth incubated for 18 hrs by agar dilution method. The following applies: 16-5, 18 h. The method, boiled down: as §1

In brackets after ≈: the same amount, converted by molar mass.

For `C=C[C@]1(C)C[C@@H](OC(=O)CS[C@@H]2CC[C@H](C(=O)OCC)C[C@H]2NS(=O)(=O)c2ccc(Cl)cc2)[C@]2(C)[C@H](C)CC[C@]3(CCC(=O)[C@H]32)[C@@H](C)[C@@H]1O`, the MIC in the experiment with Staphylococcus aureus [1] turned out to be 1 µg/mL (≈ 1.35 µM); in experiment [2] it was 0.5 µg/mL (≈ 0.677 µM); in the experiment on Staphylococcus aureus [3], 0.5 µg/mL (≈ 0.677 µM); in experiment [4], 0.5 µg/mL (≈ 0.677 µM).
Regarding `C=C[C@]1(C)C[C@@H](OC(=O)CS[C@@H]2CC[C@H](C(=O)OCC)C[C@H]2N)[C@]2(C)[C@H](C)CC[C@]3(CCC(=O)[C@H]32)[C@@H](C)[C@@H]1O`, the MIC in the experiment on Staphylococcus aureus [1] was found to be 1 µg/mL (≈ 1.77 µM); in experiment [2], 0.25 µg/mL (≈ 0.443 µM); in the experiment with Staphylococcus aureus [3], 1 µg/mL (≈ 1.77 µM); in experiment [4], 0.25 µg/mL (≈ 0.443 µM).
`C=C[C@]1(C)C[C@@H](OC(=O)CS[C@@H]2CC[C@H](C(=O)OCC)C[C@H]2NS(=O)(=O)c2ccc([N+](=O)[O-])cc2)[C@]2(C)[C@H](C)CC[C@]3(CCC(=O)[C@H]32)[C@@H](C)[C@@H]1O`: the MIC with Staphylococcus aureus [1] was determined as 1 µg/mL (≈ 1.34 µM); in experiment [2], 0.5 µg/mL (≈ 0.668 µM); with Staphylococcus aureus [3], 1 µg/mL (≈ 1.34 µM); in experiment [4] it was 0.5 µg/mL (≈ 0.668 µM).
For the compound `C=C[C@]1(C)C[C@@H](OC(=O)CS[C@@H]2CC[C@H](C(=O)OCC)C[C@H]2NS(=O)(=O)c2ccc(F)cc2)[C@]2(C)[C@H](C)CC[C@]3(CCC(=O)[C@H]32)[C@@H](C)[C@@H]1O`, the MIC in the experiment on Staphylococcus aureus [1] came to 1 µg/mL (≈ 1.39 µM); in experiment [2], 0.5 µg/mL (≈ 0.693 µM); with Staphylococcus aureus [3], 1 µg/mL (≈ 1.39 µM); in experiment [4] it was 1 µg/mL (≈ 1.39 µM).
As to `C=C[C@]1(C)C[C@@H](OC(=O)CS[C@@H]2CC[C@H](C(=O)OCC)C[C@H]2NS(=O)(=O)c2ccc(C(C)=O)cc2)[C@]2(C)[C@H](C)CC[C@]3(CCC(=O)[C@H]32)[C@@H](C)[C@@H]1O`, the MIC (with Staphylococcus aureus [1]; in experiment [2]; in the experiment on Staphylococcus aureus [3]; in experiment [4]) was 0.25 µg/mL (≈ 0.335 µM) in each case.
Regarding `C=C[C@]1(C)C[C@@H](OC(=O)CS[C@@H]2CC[C@H](C(=O)OCC)C[C@H]2NS(=O)(=O)c2ccc(C#N)cc2)[C@]2(C)[C@H](C)CC[C@]3(CCC(=O)[C@H]32)[C@@H](C)[C@@H]1O`, the MIC in the experiment on Staphylococcus aureus [1] is 1 µg/mL (≈ 1.37 µM); in experiment [2] it was 0.25 µg/mL (≈ 0.343 µM); in the experiment on Staphylococcus aureus [3] it was 1 µg/mL (≈ 1.37 µM); in experiment [4], 0.5 µg/mL (≈ 0.686 µM).
On to `C=C[C@]1(C)C[C@@H](OC(=O)CS[C@@H]2CC[C@H](C(=O)OCC)C[C@H]2NS(=O)(=O)c2ccccc2)[C@]2(C)[C@H](C)CC[C@]3(CCC(=O)[C@H]32)[C@@H](C)[C@@H]1O`, for which the minimal inhibitory concentration (MIC) is 1 µg/mL (≈ 1.42 µM) in the experiment with Staphylococcus aureus [1], 0.5 µg/mL (≈ 0.71 µM) in experiment [2], 0.5 µg/mL (≈ 0.71 µM) with Staphylococcus aureus [3] and 1 µg/mL (≈ 1.42 µM) in experiment [4].
Turning to `C=C[C@]1(C)C[C@@H](OC(=O)CS[C@@H]2CC[C@H](C(=O)OCC)C[C@H]2NS(=O)(=O)c2ccc(C)cc2)[C@]2(C)[C@H](C)CC[C@]3(CCC(=O)[C@H]32)[C@@H](C)[C@@H]1O`, the MIC worked out at 1 µg/mL (≈ 1.39 µM) with Staphylococcus aureus [1], 0.25 µg/mL (≈ 0.348 µM) in experiment [2], 1 µg/mL (≈ 1.39 µM) in the experiment with Staphylococcus aureus [3] and 0.5 µg/mL (≈ 0.696 µM) in experiment [4].
As to `C=C[C@]1(C)C[C@@H](OC(=O)CS[C@@H]2CC[C@H](C(=O)OCC)C[C@H]2NS(=O)(=O)c2ccc(OC)cc2)[C@]2(C)[C@H](C)CC[C@]3(CCC(=O)[C@H]32)[C@@H](C)[C@@H]1O`, the minimum inhibitory concentration (MIC) is 0.5 µg/mL (≈ 0.681 µM) in the experiment on Staphylococcus aureus [1], 0.25 µg/mL (≈ 0.341 µM) in experiment [2], 0.25 µg/mL (≈ 0.341 µM) with Staphylococcus aureus [3] and 0.5 µg/mL (≈ 0.681 µM) in experiment [4].
On to `C=C[C@]1(C)C[C@@H](OC(=O)CS[C@@H]2CC[C@H](C(=O)OCC)C[C@H]2NS(=O)(=O)c2ccc(Br)cc2)[C@]2(C)[C@H](C)CC[C@]3(CCC(=O)[C@H]32)[C@@H](C)[C@@H]1O`, for which the MIC (with Staphylococcus aureus [1]; in experiment [2]; in the experiment on Staphylococcus aureus [3]; in experiment [4]) was 1 µg/mL (≈ 1.28 µM) each time.
For the compound `C=C[C@]1(C)C[C@@H](OC(=O)CS[C@@H]2CC[C@@H](N)C[C@H]2O)[C@]2(C)[C@H](C)CC[C@]3(CCC(=O)[C@H]32)[C@@H](C)[C@@H]1O` [LEFAMULIN], the MIC is 0.25 µg/mL (≈ 0.492 µM) with Staphylococcus aureus [1], not above 0.03 µg/mL in experiment [2], 0.5 µg/mL (≈ 0.985 µM) in the experiment with Staphylococcus aureus [3] and 0.25 µg/mL (≈ 0.492 µM) in experiment [4].
Consider `C=C[C@]1(C)C[C@@H](OC(=O)CS[C@@H]2CC[C@H](C(=O)O)C[C@H]2N)[C@]2(C)[C@H](C)CC[C@]3(CCC(=O)[C@H]32)[C@@H](C)[C@@H]1O`, for which the minimal inhibitory concentration (MIC) in the experiment on Staphylococcus aureus [1] was found to be 32 µg/mL (≈ 59.7 µM); in experiment [2], 2 µg/mL (≈ 3.73 µM); in the experiment on Staphylococcus aureus [3], 32 µg/mL (≈ 59.7 µM); in experiment [4], 4 µg/mL (≈ 7.47 µM).
Take `C=C[C@]1(C)C[C@@H](OC(=O)CS[C@@H]2CC[C@H](C(=O)OCC)C[C@H]2NS(=O)(=O)c2ccc(NC(C)=O)cc2)[C@]2(C)[C@H](C)CC[C@]3(CCC(=O)[C@H]32)[C@@H](C)[C@@H]1O`: the minimum inhibitory concentration (MIC) (with Staphylococcus aureus [1]; in experiment [2]; with Staphylococcus aureus [3]; in experiment [4]) was 0.5 µg/mL (≈ 0.657 µM) each time.
